# From PubChem
# G6PDH CS – L. mesenteroides G6PDH inhibitors, counter-screen for G6PDH-coupled screening assays, biochemical, Leuconostoc mesenteroides enzyme | AID 1020, 2008 | glucose-6-phosphate dehydrogenase [Leuconostoc mesenteroides] | 200,000 compounds, 0.12% hits | Purified L. mesenteroides G6PDH, diaphorase/resazurin coupled fluorescence, 45 min | inhibition, % at 5 µM; in the data active = inhibition above about 50%
# Diaphorase inh – diaphorase inhibitors and chemical oxidizers, primary screen, counter-screen for diaphorase-coupled primary assays, biochemical, uHTS, resorufin fluorescence; diaphorase resazurin-to-resorufin fluorescence, NADH, 16 min; bacterial (C. kluyveri) enzyme, not human; inhibition, % at 20 µM; 190,000 compounds, 0.69% hits; AID 1217, 2008;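 active = primary screen inhibition at 20 µM above a set limit, cut at about 50% in these data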;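 also: plate controls were DMSO with full reaction for no effect and wells lacking NADH for full effect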
#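 material = Clostridium kluyveri diaphorase enzyme | amount = 0.14 U/mL diaphorase, enzyme working solution | schedule = incubation 16 min, room temperature | detection = fluorescence of resorufin formed from resazurin, Ex 544/Em 590 nm | benchmarks = positive control minus NADH, DMSO neutral control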
# PfG6PD inh – PfG6PD enzyme inhibitors, primary screen, biochemical, fluorescence intensity, uHTS; PfGluPho enzyme, NADPH resazurin-diaphorase fluorescence; inhibition, % at 20 µM; 350,000 compounds, 0.78% hits; AID 504690, 2011;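 active = inhibition reaching at least a set limit at 20 µM in the primary screen, cut at about 59% in these data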;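 also: 0% = DMSO wells with substrate and 100% = DMSO wells lacking glucose-6-phosphate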
# Diaphorase act – compounds boosting diaphorase resazurin reduction – biochemical, uHTS, resorufin fluorescence, counter-screen for diaphorase-coupled primary assays, primary screen; Diaphorase/resazurin coupled assay, 16 min; active compounds read high; 1 = vehicle wells, 0 = NADH-free wells; activation factor at 20 µM; 190,000 compounds, 0.005% hits;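 active = diaphorase activity raised at least twofold by the compound at 20 µM; inactive = activation factor below 2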
#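 Test system: Clostridium kluyveri diaphorase, purified enzyme. Buffer or medium: 50 mM HEPES pH 7.4 buffer plus MgCl2 and Tween 20. Also added: 0.114 mM NADH and 0.1 mM resazurin, final amounts. Dosing: compound 20 µM once, DMSO 1%. Schedule: 16 min enzyme reaction, ambient temperature. Detection: fluorescence of resorufin, 544 nm excitation, 590 nm emission.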
# HKDC1 inh – HKDC1 hexokinase inhibitors, primary screen, biochemical, fluorescence, uHTS; recombinant HKDC1, G6PDH/diaphorase resazurin coupled fluorescence; 340,000 compounds, 0.16% hits; inhibition, % at 20 µM; Q2TB90;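 active = inhibition above about 35% when tested at 20 µM, limit read from the data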;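 also: plate controls were DMSO wells with enzyme for no effect and DMSO wells lacking enzyme for full effect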
#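 Test system: Recombinant HKDC1 (HK5) hexokinase enzyme, produced in-house | Input: HKDC1 at 5 µg/mL | Buffer or medium: Tris pH 8.0 buffer with MgCl2, Tween-20, BSA, BME | Schedule: 90 min reaction incubation at room temperature, dark | Technique: Resazurin-to-resorufin fluorescence via G6PDH and diaphorase coupling, 525/613 nm | Controls: DMSO wells with and without enzyme mix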
# Active calls of the source: *; / = not tested or not shown. Compounds with a hit are over-represented: about 1.3% of the library has one in this group of screens.
SMILES,G6PDH CS,Diaphorase inh,PfG6PD inh,Diaphorase act,HKDC1 inh
COCCN1C(=O)c2oc3cc(C)c(C)cc3c(=O)c2C1c1ccc(O)cc1 (centres undefined),/,/,4.4,/,0.2
O=C(C1CCCO1)N1CCN(Cc2c(O)ccc3ccccc23)CC1 (centres undefined),22.4,56.3*,14.8,0.4,15.0
CCCCN(CC)C(=O)CSc1nc2n[nH]c(C)c2c(=N)n1-c1cccc(C)c1,10.6,66.5*,5.1,0.3,2.7
CCOc1ccc(NC(=O)C(c2ccccn2)N(C(=O)CCl)c2ccc(OCC)cc2)cc1 (centres undefined),7.9,53.5*,37.9,0.5,-4.8
Cc1cccc(CC(=O)N2CCC(N3CCC(C(=O)N4CCOCC4)CC3)CC2)c1,13.5,55.3*,2.8,0.4,-0.4
O=c1[nH][nH]c(=S)n1C1CCCCC1,/,/,95.2*,/,-5.6
O=C(O)c1cccc(S(=O)(=O)N2CCN(C(c3ccccc3)c3ccccc3)CC2)c1,8.6,2.9,-19.1,1,-2.4
O=C(NCc1ccco1)c1cccn2c(=O)c3cc4ccccc4cc3nc12,34.6,65.9*,/,0.3,/
CCOC(=O)C1CCN(C(=O)COC(=O)c2cc([N+](=O)[O-])ccc2N2CCOCC2)CC1,/,/,0.3,/,-7.1
O=C1c2cccc3c(Nc4ccccc4Cl)c([N+](=O)[O-])cc(c23)C(=O)N1CCO,15.7,55.5*,12.2,0.4,17.2
CC(C)N1CCc2c(sc(NC(=O)c3cc4cc([N+](=O)[O-])ccc4s3)c2C(N)=O)C1,-4.4,66.9*,18.0,0.3,24.3
COc1ccc2nc(-c3ccco3)c(-c3ccco3)nc2c1,24.8,78.4*,55.7,0.2,26.5
COC(=O)c1sc(NC(=O)C2CCCCC2C(=O)O)c(C(=O)OC)c1C (centres undefined),-3.0,8.1,-36.0,0.9,3.1
COc1ccc(CCN(C(=O)C(F)(F)F)C(C(=O)NC2CCCC2)c2cccs2)cc1 (centres undefined),8.2,10.9,12.6,0.9,-5.7
CCN(CC)CCN(Cc1cc2cc3c(cc2[nH]c1=O)OCCO3)C(=S)NCC1CCCO1 (centres undefined),-2.2,-4.5,-11.0,1,-3.4
O=C(C#Cc1ccccc1)c1cccc([N+](=O)[O-])c1,2.3,13.5,42.7,0.9,37.0*
CC1(C)Cc2c(C#N)c(NCC3CCCO3)nc(-c3ccco3)c2CO1 (centres undefined),-0.4,13.1,19.6,0.9,-2.7
Cc1ccc(/C=C/C(=O)Nc2ccc(S(N)(=O)=O)cc2)o1,0.8,2.6,43.5,1,-3.1
CCOC(=O)c1ccc(N2CCOCC2)c(NS(=O)(=O)c2ccc(F)cc2)c1,/,/,-14.8,/,4.4
COc1cc(CNc2ccc3c(c2)CCC3)cc(OC)c1O,-42.4,56.0*,13.2,0.4,4.5
O=C(CSc1nnc(CCCN2C(=O)c3cccc4cccc(c34)C2=O)n1-c1ccccc1)NCCCN1CCOCC1,0.6,54.9*,-3.5,0.5,9.3
CCOC(=O)C1(Cc2ccccc2C)CCCN(Cc2cc(OC)c(O)c(OC)c2)C1 (centres undefined),58.6*,11.8,39.1,0.9,-2.8
O=C1CCN(S(=O)(=O)c2ccccc2)N1,19.2,0.5,9.4,1,-8.0
Cn1nnnc1SC(C(=O)Nc1ccc(F)cc1)c1ccccc1 (centres undefined),6.5,16.1,1.9,0.8,5.3
Cc1ccc(CSc2nnc(-c3ccc4c(c3)OCO4)o2)cc1,1.7,21.4,2.3,0.8,8.3
SMILES,G6PDH CS,Diaphorase inh,PfG6PD inh,Diaphorase act,HKDC1 inh
O=C(CN(Cc1ccccc1Cl)C(=O)c1ccc(CN2CCOCC2)o1)NCC1CCCO1 (centres undefined),15.4,6.2,-5.2,0.9,-0.6
Cc1ccc(C)c(NC(=O)CN(C)C(=O)C2CCCC2)c1,/,/,1.1,/,-5.1
Cc1ccc(CN2CCN(C(=O)C3CCCO3)CC2)cc1 (centres undefined),-2.6,1.3,-3.8,1,-8.6
c1ccc2[nH]c(CSc3nnc(-c4ccncc4)o3)nc2c1,5.2,0.7,39.6,1,-5.5
CCOC(=O)N1CCN(Cc2ccc(O)c3ncccc23)CC1,46.6,72.0*,-15.7,0.3,-5.7
Oc1ccc(F)c2cccnc12,65.0*,50.5*,12.6,0.5,9.6
Oc1ccc(CN2CCN(c3ccccc3)CC2)c2cccnc12,19.4,65.7*,-9.9,0.3,-26.1
Oc1ccc2ccccc2c1CNc1cnc2ccccc2c1,25.4,59.6*,32.3,0.4,11.7
CC(OC(=O)CCCN=C1NS(=O)(=O)c2ccccc21)C(=O)c1ccccc1 (centres undefined),/,/,3.1,/,-7.2
O=[N+]([O-])c1ccc(/C=N/N=C/c2ccc([N+](=O)[O-])o2)o1,45.6,35.3,60.0*,0.6,26.5
Cc1cc2[nH]c3c(c[n+](C)c4ccccc34)c2cc1C,10.0,-45.0,55.4,1.5,-0.5
COCCN=c1scc(-c2cccs2)n1/N=C/c1ccc(O)c(O)c1O,-7.3,68.8*,52.5,0.3,10.2
COc1cccc2c(SCC(=O)N/N=C/c3ccc(O)c(O)c3)cc(C)nc12,9.8,54.0*,20.2,0.5,-0.3
O=C(COC(=O)CCC(=O)c1cccs1)NCc1cccs1,/,/,-2.9,/,-1.6
O=C(CSc1nnc(CCCN2C(=O)c3cccc4cccc(c34)C2=O)n1-c1ccccc1)NCCCO,-1.9,43.9,13.4,0.6,29.5
CCOc1ccc(NC(=O)C(c2ccccn2)N(C(=O)CCl)c2ccc(OC)cc2)cc1 (centres undefined),20.1,56.5*,52.9,0.4,11.6
COc1cccc(/C=N/Nc2nc3ccccc3n3cnnc23)c1O,-21.1,65.6*,15.4,0.3,-1.9
COc1ccc2nc3cccc(OC)c3nc2c1,51.3*,23.1,54.7,0.8,7.9
O=C1C=C(Nc2ccccc2O)c2ccccc2C1=O,55.7*,15.8,-4.8,0.8,23.6
CC(=O)n1cc([C@@H]2C=C(C(=O)N3CCN(Cc4ccccc4)CC3)O[C@H](OCc3ccc(CO)cc3)C2)c2ccccc21,16.4,58.6*,0.6,0.4,0.0
COC(=O)C1=C(C)N(C)C(=O)NC1c1c(OC)ccc2ccccc12 (centres undefined),/,/,-18.6,/,-14.6
CC(=O)Nc1ccc2c3c(cccc13)CC2,/,/,-12.8,/,-0.1
Cc1ccc(NC2=CC(=O)C(=O)c3ccccc32)c(C)c1,/,/,20.7,/,17.8
O=C1NCCCC2c3cc(O)c4ccccc4c3OC12N1CCCCC1 (centres undefined),55.5*,46.2,/,0.5,/
